Measured values from different studies.
Protocols differ between the studies behind these lines. pIC50: −log10 of the molar value.
Read-out: cell growth or viability

SMILES | cell line | assay | conditions | pIC50
O=C(CSc1nc2ccccc2s1)N/N=C/c1ccc(OCC(=O)Nc2ccc(Br)cc2)cc1 | Z-138 | MTS | 72 h | < 4.00
O=c1cc(OCc2cc(-c3ccc(Cl)cc3Cl)no2)c2ccccc2o1 | Z-138 | MTS | 72 h | < 4.00
COc1cccc2c1C(=O)c1c(O)c3c(c(O)c1C2=O)C[C@@](O)(C(=O)CO)C[C@@H]3O[C@H]1C[C@H](N)[C@H](O)[C@H](C)O1 | BXPC-3 | – | 96 h | 6.91
Cc1ccc(CN2C(=O)C(=Nc3cccc(Cl)c3)c3ccccc32)cc1 | B16 | MTT | 48 h | 5.83
O=C(CSc1nc2ccccc2s1)N/N=C/c1ccc(OCC(=O)Nc2ccc([N+](=O)[O-])cc2)cc1 | Z-138 | MTS | 72 h | 5.43
Cc1cccc(N=C2C(=O)N(Cc3cccc(Cl)c3)c3ccccc32)c1 | B16 | MTT | 48 h | 5.17
Cc1nn(-c2ccc(S(=O)(=O)N3CCN(C)CC3)cc2)c2nn3nnnc3nc12 | DLD-1 | MTT | – | 7.10
Cc1cc2c(C(N)=O)cccc2n1-c1nc2c(c(NCc3ccccc3)n1)CCCN2 | ARP-1 | – | 72 h | 5.89
FC(F)(F)c1ccc(-c2cc(COc3cc(C(F)(F)F)nc4ccccc34)on2)cc1 | Z-138 | MTS | 72 h | < 4.00
O=C1Nc2ccccc2C1=Nc1ccccc1I | B16 | MTT | 48 h | 5.13
Cc1cc2c(C(=O)O)cccc2n1-c1nc2c(c(NCc3ccccc3)n1)CCCN2 | ARP-1 | – | 72 h | 6.05
O=C1C(=Nc2ccccc2I)c2ccccc2N1Cc1cccc(Cl)c1 | B16 | MTT | 48 h | 5.23
Clc1ccc(-c2cc(CNc3cccc4cccnc34)on2)c(Cl)c1 | Z-138 | MTS | 72 h | 4.55
CC(C)c1cccc(C(C)C)c1N=C1C(=O)N(Cc2ccc(Br)cc2)c2ccccc21 | B16 | MTT | 48 h | 4.47
c1ccc(-c2cc(CNc3cccc4cccnc34)on2)cc1 | Z-138 | MTS | 72 h | 4.45
O=C(CSc1nc2ccccc2s1)N/N=C/c1ccc(OCC(=O)Nc2cccc(Br)c2)cc1 | Z-138 | MTS | 72 h | < 4.00
c1ccc(-c2cc(CNc3cccc4cccnc34)on2)nc1 | Z-138 | MTS | 72 h | 4.55
CONC(=O)c1cccc2c1cc(C)n2-c1nc2c(c(NCc3ccccc3)n1)CCCN2 | BXPC-3 | – | 72 h | 5.85
N/C(=N\O)c1ccc(-c2cc(CNc3cccc4cccnc34)on2)cc1 | Z-138 | MTS | 72 h | 5.68
COc1cc(N=C2C(=O)N(Cc3ccccc3)c3ccccc32)cc(OC)c1 | B16 | MTT | 48 h | 6.24
